According to ChEMBL document CHEMBL1138311, “Design and synthesis of novel and potent inhibitors of the type II transmembrane serine protease, matriptase, based upon the sunflower trypsin inhibitor-1” (J Med Chem, 2007):
The source made the active and inactive calls. No cut-off for these calls is given here.

How the values were obtained:
Prothrombin (Bos taurus) = Prothrombin (Bos taurus) (UniProt P00735); experiment: (§1) Inhibition of bovine thrombin
In short: (§2)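 Room-temperature fluorogenic assay in 100 mM Tris-HCl (pH 8.5) with 100 mg/mL BSA. Enzyme and inhibitor were preincubated, then N-tBoc-Leu-Arg-Arg-AMC substrate was added. Hydrolysis was followed by fluorescence (ex 360 nm, em 480 nm) at six to seven inhibitor concentrations. Ki was taken from Dixon plots of two data sets at different substrate concentrations.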

Prothrombin = Prothrombin (Bos taurus, UniProt P00735); experiment: as §1; in short: as §2
[1] = Selectivity for human matriptase over bovine thrombin
In short: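 Enzyme was preincubated with inhibitor before substrate addition. Matriptase substrate: t-Boc-Gln-Ala-Arg-AMC; thrombin substrate: N-tBoc-Leu-Arg-Arg-AMC. AMC release read at ex 360/em 480 nm over six to seven inhibitor concentrations. Ki from Dixon plots using two substrate concentrations.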

[2] = molecular target: T1, Suppressor of tumorigenicity 14 protein (Homo sapiens, UniProt Q9Y5Y6); experiment: Inhibition of human matriptase
T1 sequence (Q9Y5Y6 whole entry): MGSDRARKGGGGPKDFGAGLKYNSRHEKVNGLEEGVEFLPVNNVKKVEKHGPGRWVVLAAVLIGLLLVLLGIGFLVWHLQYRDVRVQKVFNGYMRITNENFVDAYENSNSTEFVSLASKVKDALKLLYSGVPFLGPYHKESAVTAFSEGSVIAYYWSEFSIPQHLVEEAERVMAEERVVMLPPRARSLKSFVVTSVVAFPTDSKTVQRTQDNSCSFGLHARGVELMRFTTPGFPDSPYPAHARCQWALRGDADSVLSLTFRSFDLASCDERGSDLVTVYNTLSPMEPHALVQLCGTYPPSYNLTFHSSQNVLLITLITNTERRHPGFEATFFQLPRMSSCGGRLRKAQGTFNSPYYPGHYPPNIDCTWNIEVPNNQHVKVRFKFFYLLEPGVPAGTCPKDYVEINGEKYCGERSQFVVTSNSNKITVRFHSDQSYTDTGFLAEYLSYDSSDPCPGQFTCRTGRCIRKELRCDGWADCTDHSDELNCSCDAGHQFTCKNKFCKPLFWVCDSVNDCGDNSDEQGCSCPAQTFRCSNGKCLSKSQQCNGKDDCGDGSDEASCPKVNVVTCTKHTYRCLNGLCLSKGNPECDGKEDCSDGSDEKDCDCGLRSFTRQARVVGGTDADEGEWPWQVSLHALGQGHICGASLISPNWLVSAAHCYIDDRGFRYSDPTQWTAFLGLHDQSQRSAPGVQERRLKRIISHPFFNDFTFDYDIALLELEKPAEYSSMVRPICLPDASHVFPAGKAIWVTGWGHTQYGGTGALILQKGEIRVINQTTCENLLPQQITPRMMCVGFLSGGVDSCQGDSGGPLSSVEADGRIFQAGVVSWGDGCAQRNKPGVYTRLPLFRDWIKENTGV
In short: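 Run at room temperature in 100 mM Tris-HCl (pH 8.5) with 100 mg/mL BSA. Enzyme and inhibitor were preincubated, then t-Boc-Gln-Ala-Arg-AMC was added and fluorescence read at ex 360 nm, em 480 nm over six to seven inhibitor concentrations. Ki came from Dixon plots at two substrate concentrations. A second format used purified matriptase with t-Boc-Gln-Ala-Arg-AFC in 100 mM Tris (pH 8.3) with BSA.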

In the case of `CC[C@H](C)[C@@H]1NC(=O)[C@@H]2CCCN2C(=O)[C@@H]2CCCN2C(=O)[C@H]([C@@H](C)CC)NC(=O)[C@H](CO)NC(=O)[C@H](CCCN)NC(=O)[C@H]([C@@H](C)O)NC(=O)[C@@H]2CSSC[C@H](NC1=O)C(=O)N[C@@H](Cc1ccccc1)C(=O)N1CCC[C@@H]1C(=O)N[C@@H](CC(=O)O)C(=O)NCC(=O)N[C@@H](CCCNC(=N)N)C(=O)N2`, the Activity (Prothrombin (Bos taurus)) is reported as “inactive”.
In the case of `CC[C@H](C)[C@@H]1NC(=O)[C@@H]2CCCN2C(=O)[C@@H]2CCCN2C(=O)[C@H]([C@@H](C)CC)NC(=O)[C@H](CO)NC(=O)[C@H](CCCCN)NC(=O)[C@H]([C@@H](C)O)NC(=O)[C@@H]2CSSC[C@H](NC1=O)C(=O)N[C@@H](Cc1ccccc1)C(=O)N1CCC[C@@H]1C(=O)N[C@@H](CC(=O)O)C(=O)NCC(=O)N[C@@H](CCCCNC(=N)N)C(=O)N2`, the Ki (Prothrombin) is reported as 7.63 µM and the Ratio Ki [1] is reported as 8.9.
Work on `CC[C@H](C)[C@@H]1NC(=O)[C@@H]2CCCN2C(=O)[C@@H]2CCCN2C(=O)[C@H]([C@@H](C)CC)NC(=O)[C@H](CO)NC(=O)[C@H](CCCCN)NC(=O)[C@H]([C@@H](C)O)NC(=O)[C@@H]2CSSC[C@H](NC1=O)C(=O)N[C@@H](Cc1ccc(-c3ccccc3)cc1)C(=O)N1CCC[C@@H]1C(=O)N[C@@H](CC(=O)O)C(=O)NCC(=O)N[C@@H](CCCNC(=N)N)C(=O)N2` yielded a Ki (Prothrombin) of 25.6 µM and a Ratio Ki [1] of 25.6.
`CC[C@H](C)[C@@H]1NC(=O)[C@@H]2CCCN2C(=O)[C@@H]2CCCN2C(=O)[C@H]([C@@H](C)CC)NC(=O)[C@H](CO)NC(=O)[C@H](CCCCN)NC(=O)[C@H]([C@@H](C)O)NC(=O)[C@@H]2CSSC[C@H](NC1=O)C(=O)N[C@@H](Cc1ccccc1)C(=O)N1CCC[C@@H]1C(=O)N[C@@H](CC(=O)O)C(=O)NCC(=O)N[C@@H](CCCNC(=N)N)C(=O)N2` gave a Ratio Ki [1] of 50.
For `CC[C@H](C)[C@@H]1NC(=O)[C@@H]2CCCN2C(=O)[C@@H]2CCCN2C(=O)[C@H]([C@@H](C)CC)NC(=O)[C@H](CO)NC(=O)[C@H](CCCCN)NC(=O)[C@H]([C@@H](C)O)NC(=O)[C@@H]2CSSC[C@H](NC1=O)C(=O)N[C@@H](Cc1ccccc1)C(=O)N1CCC[C@@H]1C(=O)N[C@@H](CC(=O)O)C(=O)NCC(=O)N[C@@H](CCCNC(N)=O)C(=O)N2`, the Ki (Prothrombin) was 827 µM and the Ratio Ki [1] was 37.
Work on `CC[C@H](C)[C@@H]1NC(=O)[C@@H]2CCCN2C(=O)[C@@H]2CCCN2C(=O)[C@H]([C@@H](C)CC)NC(=O)[C@H](CO)NC(=O)[C@H](CCCCN)NC(=O)[C@H]([C@@H](C)O)NC(=O)[C@@H]2CSSC[C@H](NC1=O)C(=O)N[C@@H](Cc1c(F)c(F)c(F)c(F)c1F)C(=O)N1CCC[C@@H]1C(=O)N[C@@H](CC(=O)O)C(=O)NCC(=O)N[C@@H](CCCNC(=N)N)C(=O)N2` yielded a Ki (Prothrombin) of 33.6 µM and a Ratio Ki [1] of 37.8.
In the case of `CC[C@H](C)[C@@H]1NC(=O)[C@@H]2CCCN2C(=O)[C@@H]2CCCN2C(=O)[C@H]([C@@H](C)CC)NC(=O)[C@H](CO)NC(=O)[C@H](CCCCN)NC(=O)[C@H]([C@@H](C)O)NC(=O)[C@@H]2CSSC[C@H](NC1=O)C(=O)N[C@@H](Cc1ccccc1)C(=O)N1CCC[C@@H]1C(=O)N[C@@H](CC(=O)O)C(=O)NCC(=O)N[C@@H](Cc1ccc(NC(=N)N)cc1)C(=O)N2`, the Ki (Prothrombin) is reported as 164 µM and the Ratio Ki [1] is reported as 1.8.
For `CC[C@H](C)[C@@H]1NC(=O)[C@@H]2CCCN2C(=O)[C@@H]2CCCN2C(=O)[C@H]([C@@H](C)CC)NC(=O)[C@H](CO)NC(=O)[C@H](CCCCN)NC(=O)[C@H]([C@@H](C)O)NC(=O)[C@H](CO)NC(=O)[C@H](CCCNC(=N)N)NC(=O)CNC(=O)[C@H](CC(=O)O)NC(=O)[C@H]2CCCN2C(=O)[C@H](Cc2ccccc2)NC(=O)[C@H](CO)NC1=O`, the Ki (Prothrombin) was 40.4 µM and the Ratio Ki [1] was 0.38.
`CC[C@H](C)[C@@H]1NC(=O)[C@@H]2CCCN2C(=O)[C@@H]2CCCN2C(=O)[C@H]([C@@H](C)CC)NC(=O)[C@H](CO)NC(=O)[C@H](CCCCCN)NC(=O)[C@H]([C@@H](C)O)NC(=O)[C@@H]2CSSC[C@H](NC1=O)C(=O)N[C@@H](Cc1ccccc1)C(=O)N1CCC[C@@H]1C(=O)N[C@@H](CC(=O)O)C(=O)NCC(=O)N[C@@H](CCCNC(=N)N)C(=O)N2` showed a Ki (Prothrombin) of 45.6 µM and a Ratio Ki [1] of 1.6.
For `CC[C@H](C)[C@@H]1NC(=O)[C@@H]2CCCN2C(=O)[C@@H]2CCCN2C(=O)[C@H]([C@@H](C)CC)NC(=O)[C@H](CO)NC(=O)[C@H](CCCCN)NC(=O)[C@H]([C@@H](C)O)NC(=O)[C@@H]2CSSC[C@H](NC1=O)C(=O)N[C@@H](Cc1ccc3ccccc3c1)C(=O)N1CCC[C@@H]1C(=O)N[C@@H](CC(=O)O)C(=O)NCC(=O)N[C@@H](CCCNC(=N)N)C(=O)N2`, the Ki (Prothrombin) was 16.3 µM and the Ratio Ki [1] was 36.
For `CC[C@H](C)[C@@H]1NC(=O)[C@@H]2CCCN2C(=O)[C@@H]2CCCN2C(=O)[C@H]([C@@H](C)CC)NC(=O)[C@H](CO)NC(=O)[C@H](CCCNC(=N)N)NC(=O)[C@H]([C@@H](C)O)NC(=O)[C@@H]2CSSC[C@H](NC1=O)C(=O)N[C@@H](Cc1ccccc1)C(=O)N1CCC[C@@H]1C(=O)N[C@@H](CC(=O)O)C(=O)NCC(=O)N[C@@H](CCCNC(=N)N)C(=O)N2`, the Ki (Prothrombin) was 0.86 µM and the Ratio Ki [1] was 0.18.
In the case of `CC[C@H](C)[C@@H]1NC(=O)[C@@H]2CCCN2C(=O)[C@@H]2CCCN2C(=O)[C@H]([C@@H](C)CC)NC(=O)[C@H](CO)NC(=O)[C@H](CCCCN)NC(=O)[C@H]([C@@H](C)O)NC(=O)[C@@H]2CSCSC[C@H](NC1=O)C(=O)N[C@@H](Cc1ccccc1)C(=O)N1CCC[C@@H]1C(=O)N[C@@H](CC(=O)O)C(=O)NCC(=O)N[C@@H](CCCNC(=N)N)C(=O)N2`, the Ki (Prothrombin) is reported as 10 µM, the Ki [2] is reported as 0.16 µM and the Ratio Ki [1] is reported as 62.5.
